# Reference: ChEMBL document CHEMBL1144399, “Peptoid-peptide hybrids as potent novel melanocortin receptor ligands” (J Med Chem, 2005)
# Where a SMILES comes first, the peptide text is derived from it. [ ]: non-standard residue; d: D form. Gly(N(CH2)2(3-indolyl)) = O=C(O)CNCCc1c[nH]c2ccccc12; Gly(N-(CH2)3-guanidino) = N=C(N)NCCCNCC(=O)O; Nle = CCCC[C@H](N)C(=O)O; Nphe = O=C(O)CNCc1ccccc1; NBuGly = CCCCNCC(=O)O; Nlys = NCCCCNCC(=O)O
# Assays:
# Assay type in all cases: cell-based, HEK293
# [1] = molecular target: T1, Melanocortin receptor 4 (Homo sapiens, UniProt P32245); assay: Effective concentration against human melanocortin receptor-4 expressed in 293 HEK cells
# Method in brief: (§1)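 LacZ reporter-gene activation assay in HEK293 cells expressing human MC3, human MC4 or mouse MC5 receptor. Dose-response curves run up to 30 µM. EC50 reported as -log(EC50) (M) with 95% confidence ranges. Incomplete or absent curves at 30 µM were not assigned values.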
# [2] = molecular target: T2, Melanocortin receptor 5 (Mus musculus, UniProt P41149); assay: Effective concentration against mouse melanocortin receptor-5 expressed in 293 HEK cells; method in brief: as §1
# [3] = molecular target: T3, Melanocortin receptor 3 (Homo sapiens, UniProt P41968); assay: Effective concentration against human melanocortin receptor-3 expressed in 293 HEK cells; method in brief: as §1
# [4] = molecular target: T2, Melanocortin receptor 5; assay: Displacement of [125I]NDP-MSH from mouse melanocortin receptor-5 expressed in 293 HEK cells
# Method in brief: (§2)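 Radioligand competition with [125I]-NDP-MSH on HEK293 cells expressing human MC3, human MC4 or mouse MC5 receptor. Ligands up to 30 µM. IC50 reported as -log(IC50) (M) with 95% confidence ranges. Ligands without activation activity were tested only at a single 30 µM concentration.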
# [5] = molecular target: T1, Melanocortin receptor 4; assay: Displacement of [125I]NDP-MSH from human melanocortin receptor-4 expressed in 293 HEK cells; method in brief: as §2
# [6] = molecular target: T3, Melanocortin receptor 3; assay: Displacement of [125I]NDP-MSH from human melanocortin receptor-3 expressed in 293 HEK cells; method in brief: as §2
# T2 sequence (P41149 whole entry): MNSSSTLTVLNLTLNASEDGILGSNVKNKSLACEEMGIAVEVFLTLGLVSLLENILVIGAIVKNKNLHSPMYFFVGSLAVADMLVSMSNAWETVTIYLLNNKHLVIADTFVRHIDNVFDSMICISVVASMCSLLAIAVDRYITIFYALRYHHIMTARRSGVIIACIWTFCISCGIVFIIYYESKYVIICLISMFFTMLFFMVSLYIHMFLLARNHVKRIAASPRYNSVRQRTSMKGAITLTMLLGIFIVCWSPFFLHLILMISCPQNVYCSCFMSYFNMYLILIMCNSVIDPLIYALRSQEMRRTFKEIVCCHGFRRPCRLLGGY
# T3 sequence (P41968 whole entry): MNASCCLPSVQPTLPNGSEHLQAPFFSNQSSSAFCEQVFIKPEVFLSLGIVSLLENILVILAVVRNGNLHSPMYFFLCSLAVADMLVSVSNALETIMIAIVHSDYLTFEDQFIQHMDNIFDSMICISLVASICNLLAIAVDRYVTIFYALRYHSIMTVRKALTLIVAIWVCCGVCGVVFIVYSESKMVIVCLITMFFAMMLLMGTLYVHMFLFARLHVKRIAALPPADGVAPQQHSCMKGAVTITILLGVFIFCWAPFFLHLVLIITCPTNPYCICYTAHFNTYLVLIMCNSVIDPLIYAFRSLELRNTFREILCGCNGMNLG
# T1 sequence (P32245 whole entry): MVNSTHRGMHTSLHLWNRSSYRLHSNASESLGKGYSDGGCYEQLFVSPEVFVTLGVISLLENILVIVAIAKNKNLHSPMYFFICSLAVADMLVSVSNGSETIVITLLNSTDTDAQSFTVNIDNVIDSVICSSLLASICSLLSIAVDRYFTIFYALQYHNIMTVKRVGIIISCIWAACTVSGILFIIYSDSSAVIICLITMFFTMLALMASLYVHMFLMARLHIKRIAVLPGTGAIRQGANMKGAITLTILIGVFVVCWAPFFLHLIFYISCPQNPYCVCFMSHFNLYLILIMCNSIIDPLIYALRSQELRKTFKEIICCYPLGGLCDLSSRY
SMILES,EC50 [1] [µM],EC50 [2] [µM],EC50 [3] [µM],IC50 [4] [µM],IC50 [5] [µM],IC50 [6] [µM]
CCCCN(CC(=O)NCC(=O)N(CCCCN)CC(=O)N[C@H](Cc1ccccc1)C(=O)N[C@@H](CCCNC(=N)N)C(=O)N[C@@H](Cc1c[nH]c2ccccc12)C(=O)NCC(N)=O)C(C)=O,0.0631,7.94,2,0.794,0.0631,1.26
CCCCN(CC(=O)NCC(=O)N[C@@H](CCCCN)C(=O)N[C@H](Cc1ccccc1)C(=O)N(CCCN=C(N)N)CC(=O)N(CCc1c[nH]c2ccccc12)CC(=O)NCC(N)=O)C(C)=O,0.1,0.316,0.158,1.26,0.251,3.16
CCCC[C@H](NC(C)=O)C(=O)NCC(=O)N[C@@H](CCCCN)C(=O)N[C@H](Cc1ccccc1)C(=O)N(CCCCNC(=N)N)CC(=O)N(CCc1c[nH]c2ccccc12)CC(=O)NCC(N)=O,0.251,0.0126,0.501,0.501,0.158,0.631
CCCCN(CC(=O)NCC(=O)N[C@@H](CCCCN)C(=O)N[C@H](Cc1ccccc1)C(=O)N[C@@H](CCCNC(=N)N)C(=O)N(CC(=O)NCC(N)=O)Cc1c[nH]c2ccccc12)C(C)=O,0.631,3.98,0.794,1.58,0.794,1.26
CCCCN(CC(=O)NCC(=O)N(CCCCN)CC(=O)N[C@H](Cc1ccccc1)C(=O)N[C@@H](CCCNC(=N)N)C(=O)N(CC(=O)NCC(N)=O)Cc1c[nH]c2ccccc12)C(C)=O,3.98,,,2,0.794,2
CCCC[C@H](NC(C)=O)C(=O)NCC(=O)N[C@@H](CCCCN)C(=O)N[C@H](Cc1ccccc1)C(=O)N(CCCNC(=N)N)CC(=O)N(CCc1c[nH]c2ccccc12)CC(=O)NCC(N)=O,0.0794,0.0158,0.158,1,0.0794,2
CCCCN(CC(=O)NCC(=O)N(CCCCN)CC(=O)N[C@H](Cc1ccccc1)C(=O)N(CCCN=C(N)N)CC(=O)N(CCc1c[nH]c2ccccc12)CC(=O)NCC(N)=O)C(C)=O,0.794,,6.31,2,1,3.98
CCCC[C@H](NC(C)=O)C(=O)NCC(=O)N(CCCCN)CC(=O)N[C@H](Cc1ccccc1)C(=O)N[C@@H](CCCNC(=N)N)C(=O)N(CCc1c[nH]c2ccccc12)CC(=O)NCC(N)=O,2,,,,,
CCCC[C@H](NC(C)=O)C(=O)NCC(=O)N(CCCCN)CC(=O)N[C@H](Cc1ccccc1)C(=O)N[C@@H](CCCN=C(N)N)C(=O)N(CC(=O)NCC(N)=O)Cc1c[nH]c2ccccc12,1.26,2,5.01,0.631,0.158,0.794
CCCC[C@H](NC(C)=O)C(=O)NCC(=O)N[C@@H](CCCCN)C(=O)N[C@H](Cc1ccccc1)C(=O)N(CCCNC(=N)N)CC(=O)N(CC(=O)NCC(N)=O)Cc1c[nH]c2ccccc12,0.158,0.1,0.631,2,0.316,5.01
CCCC[C@H](NC(C)=O)C(=O)NCC(=O)N[C@@H](CCCCN)C(=O)N[C@H](Cc1ccccc1)C(=O)N[C@@H](CCCN=C(N)N)C(=O)N(CC(=O)NCC(N)=O)Cc1c[nH]c2ccccc12,0.158,0.251,0.316,0.794,0.251,0.501
CCCCN(CC(=O)NCC(=O)N[C@@H](CCCCN)C(=O)N[C@H](Cc1ccccc1)C(=O)N(CCCN=C(N)N)CC(=O)N[C@@H](Cc1c[nH]c2ccccc12)C(=O)NCC(N)=O)C(C)=O,0.794,6.31,5.01,,,
CCCC[C@H](NC(C)=O)C(=O)NCC(=O)N[C@@H](CCCCN)C(=O)N[C@H](Cc1ccccc1)C(=O)N(CCCCN=C(N)N)CC(=O)N[C@@H](Cc1c[nH]c2ccccc12)C(=O)NCC(N)=O,0.251,0.0631,,2,0.158,3.98
CCCCN(CC(=O)NCC(=O)N[C@@H](CCCCN)C(=O)N[C@H](Cc1ccccc1)C(=O)N(CCCN=C(N)N)CC(=O)N(CC(=O)NCC(N)=O)Cc1c[nH]c2ccccc12)C(C)=O,0.501,,,3.16,0.794,7.94
CCCCN(CC(=O)NCC(=O)N(CCCCN)CC(=O)N[C@H](Cc1ccccc1)C(=O)N[C@@H](CCCN=C(N)N)C(=O)N(CCc1c[nH]c2ccccc12)CC(=O)NCC(N)=O)C(C)=O,6.31,,,6.31,2,
CCCCN(CC(=O)NCC(=O)N[C@@H](CCCCN)C(=O)N[C@H](Cc1ccccc1)C(=O)N[C@@H](CCCNC(=N)N)C(=O)N(CCc1c[nH]c2ccccc12)CC(=O)NCC(N)=O)C(C)=O,0.316,,3.16,,,
CCCC[C@H](NC(C)=O)C(=O)NCC(=O)N[C@@H](CCCCN)C(=O)N[C@H](Cc1ccccc1)C(=O)N[C@@H](CCCNC(=N)N)C(=O)N[C@@H](Cc1c[nH]c2ccccc12)C(=O)NCC(N)=O,0.000501,0.0316,0.00794,,0.00251,0.2
CCCC[C@H](NC(C)=O)C(=O)NCC(=O)N[C@@H](CCCCN)C(=O)N[C@H](Cc1ccccc1)C(=O)N(CCCNC(=N)N)CC(=O)N[C@@H](Cc1c[nH]c2ccccc12)C(=O)NCC(N)=O,0.631,0.251,3.98,3.16,0.398,5.01
CCCCN(CC(=O)NCC(=O)N(CCCCN)CC(=O)N[C@H](Cc1ccccc1)C(=O)N(CCCN=C(N)N)CC(=O)N(CC(=O)NCC(N)=O)Cc1c[nH]c2ccccc12)C(C)=O,5.01,,,3.98,3.98,
CCCC[C@H](NC(C)=O)C(=O)NCC(=O)N[C@@H](CCCCN)C(=O)N[C@H](Cc1ccccc1)C(=O)N[C@@H](CCCN=C(N)N)C(=O)N(CCc1c[nH]c2ccccc12)CC(=O)NCC(N)=O,0.316,2,2,10,0.316,7.94
CCCCN(CC(=O)NCC(=O)N[C@@H](CCCCN)C(=O)N[C@H](Cc1ccccc1)C(=O)N[C@@H](CCCN=C(N)N)C(=O)N[C@@H](Cc1c[nH]c2ccccc12)C(=O)NCC(N)=O)C(C)=O,0.00251,0.794,0.0251,,0.02,0.126
CCCCN(CC(=O)NCC(=O)N[C@@H](CCCCN)C(=O)N(CC(=O)N[C@@H](CCCN=C(N)N)C(=O)N[C@@H](Cc1c[nH]c2ccccc12)C(=O)NCC(N)=O)Cc1ccccc1)C(C)=O (Ac-[NBuGly]GK[Nphe]RWG-NH2),2,,,5.01,5.01,
CCCCN(CC(=O)NCC(=O)N(CCCCN)CC(=O)N[C@@H](Cc1ccccc1)C(=O)N(CCCN=C(N)N)CC(=O)N[C@@H](Cc1c[nH]c2ccccc12)C(=O)NCC(N)=O)C(C)=O (Ac-[NBuGly]G[Nlys]F[Gly(N-(CH2)3-guanidino)]WG-NH2),3.16,6.31,,,5.01,
CCCC[C@H](NC(C)=O)C(=O)NCC(=O)N[C@@H](CCCCN)C(=O)N(CC(=O)N[C@@H](CCCN=C(N)N)C(=O)N[C@@H](Cc1c[nH]c2ccccc12)C(=O)NCC(N)=O)Cc1ccccc1 (Ac-[Nle]GK[Nphe]RWG-NH2),1.26,,,,,
CCCC[C@H](NC(C)=O)C(=O)NCC(=O)N[C@@H](CCCCN)C(=O)N(CC(=O)N(CCCN=C(N)N)CC(=O)N(CCc1c[nH]c2ccccc12)CC(=O)NCC(N)=O)Cc1ccccc1 (Ac-[Nle]GK[Nphe][Gly(N-(CH2)3-guanidino)][Gly(N(CH2)2(3-indolyl))]G-NH2),,7.94,,,,
CCCC[C@H](NC(C)=O)C(=O)NCC(=O)N(CCCCN)CC(=O)N[C@@H](Cc1ccccc1)C(=O)N(CCCN=C(N)N)CC(=O)N[C@@H](Cc1c[nH]c2ccccc12)C(=O)NCC(N)=O (Ac-[Nle]G[Nlys]F[Gly(N-(CH2)3-guanidino)]WG-NH2),2,0.501,,,,
CCCC[C@H](NC(C)=O)C(=O)NCC(=O)N(CCCCN)CC(=O)N(CC(=O)N[C@@H](CCCN=C(N)N)C(=O)N[C@@H](Cc1c[nH]c2ccccc12)C(=O)NCC(N)=O)Cc1ccccc1 (Ac-[Nle]G[Nlys][Nphe]RWG-NH2),2,,,,,
"CCCC[C@H](NC(C)=O)C(=O)NCC(=O)N(CCCCN)CC(=O)NC(Cc1ccccc1)C(=O)N(CCCNC(=N)N)CC(=O)N(CC(=O)NCC(N)=O)Cc1c[nH]c2ccccc12 (single isomer, unassigned)",2,3.16,6.31,3.16,3.16,
"CCCC[C@H](NC(C)=O)C(=O)NCC(=O)N(CCCCN)CC(=O)NC(Cc1ccccc1)C(=O)N(CCCNC(=N)N)CC(=O)N(CCc1c[nH]c2ccccc12)CC(=O)NCC(N)=O (single isomer, unassigned)",0.398,1,3.98,1.58,0.501,3.98
